# In publication PMC10582678 (Clinical and Translational Science, 2023):
# Key:
# [1] = Plasma pharmacokinetics, multiple ascending doses; format: in vivo, human; conditions: for CLss/F / AUC(0-t) / Cmax: mean ± SD; for AUC / Vd/F / concentration at 10 day / half-life / AUC(0-t) / Cmax / Tmax: human, plasma, oral; for AUC(0-t): AUC0-t; for Cmax: C max; for Tmax: T max
# In short: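 This was a double-blind, placebo-controlled design with three cohorts of eight (6 active, 2 placebo). Cohorts received oral 200, 400 or 600 mg q.d. for 10 consecutive days, with extra predose trough samples on days 8 and 9. Plasma drug was measured by validated HPLC-tandem accurate mass spectrometry (5.00–5000 ng/mL). Noncompartmental parameters were reported for day 1 and day 10, with Rac(AUC) = AUC0-τ day 10/AUC0-t day 1.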
# [2] = Plasma pharmacokinetics, food effect; format: in vivo, human; conditions: 600 mg; for half-life / Tmax: human, plasma, oral; for half-life: T1/2, 600 mg, mean ± SD; for Tmax: median (min, max)
# In short: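 This was a randomized, open-label, two-period crossover in 12 healthy subjects. Each received one oral 600 mg dose fasted then fed, or the reverse, with a 7-day washout. Drug was quantified by validated HPLC-tandem accurate mass spectrometry (calibration 5.00–5000 ng/mL). Parameters came from noncompartmental analysis.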
# [3] = Preclinical safety in rats; format: in vivo; conditions: stated in introduction
# [4] = Preclinical safety in beagles; format: in vivo; conditions: stated in introduction
# [5] = 200 mg, MAD 200 mg q.d., Day 10
# [6] = 400 mg, MAD 400 mg q.d., Day 10
# [7] = 600 mg, MAD 600 mg q.d., Day 10
smiles,measurement,setting,value
"N#CN1C[C@H](n2nc(-c3ccc(Oc4ccc(Cl)cn4)cc3)c(C(N)=O)c2N)CCC12CC2 [SN1011, 5-amino-3-(4-((5-chloro-2-pyridinyl)oxy)phenyl)-1-((6R)-4-cyano-4-azaspiro[2.5]octan-6-yl)-1H-pyrazole-4-carboxamide]",T last,"[1]; MAD 200 mg q.d., Day 1, median (min, max)","23.7 (23.7, 23.8) h"
same,CLss/F,"[1]; MAD 200 mg q.d., Day 10",27.2 ± 13.4 (49%) L/h
same,T last,"[1]; MAD 200 mg q.d., Day 10, median (min, max)","120.0 (72.0, 120.0) h"
same,T last,"[1]; MAD 400 mg q.d., Day 1, median (min, max)","23.8 (23.7, 23.9) h"
same,CLss/F,"[1]; MAD 400 mg q.d., Day 10",27.4 ± 6.2 (23%) L/h
same,T last,"[1]; MAD 400 mg q.d., Day 10, median (min, max)","120.0 (120.0, 120.0) h"
same,T last,"[1]; MAD 600 mg q.d., Day 1, median (min, max)","23.8 (23.7, 23.8) h"
same,CLss/F,"[1]; MAD 600 mg q.d., Day 10",30.0 ± 9.8 (33%) L/h
same,T last,"[1]; MAD 600 mg q.d., Day 10, median (min, max)","120.0 (96.0, 120.0) h"
same,AUC,[1]; 200 mg,8690 ± 3420 ng·h/mL
same,Vd/F,[1]; 200 mg,728 ± 161 L
same,concentration at 10 day,[1]; 200 mg,257 ± 111 ng/mL
same,half-life,[1]; 200 mg,20.5 ± 5.3 h
same,AUC(0-t),"[1]; 200 mg, MAD 200 mg q.d., Day 1",4280 ± 1130 ng·h/mL
same,AUC(0-t),[1]; [5],17300 ng·h/mL
same,Cmax,"[1]; 200 mg, MAD 200 mg q.d., Day 1, N = 5",260 ± 54.8 ng/mL
same,Cmax,[1]; [5],516 ± 172 ng/mL
same,Tmax,"[1]; 200 mg, MAD 200 mg q.d., Day 1, median (min, max)",3 h
same,Tmax,"[1]; 200 mg, MAD 200 mg q.d., Day 10, median (min, max)",3 h
same,AUC,[1]; 400 mg,15200 ng·h/mL
same,Vd/F,[1]; 400 mg,736 ± 181 L
same,concentration at 10 day,[1]; 400 mg,419 ± 121 ng/mL
same,half-life,[1]; 400 mg,19 ± 5.4 h
same,AUC(0-t),"[1]; 400 mg, MAD 400 mg q.d., Day 1",9170 ± 1640 ng·h/mL
same,AUC(0-t),[1]; [6],26400 ng·h/mL
same,Cmax,"[1]; 400 mg, MAD 400 mg q.d., Day 1",727 ± 183 ng/mL
same,Cmax,[1]; [6],1070 ± 234 ng/mL
same,Tmax,"[1]; 400 mg, MAD 400 mg q.d., Day 1, median (min, max)",4 h
same,Tmax,"[1]; 400 mg, MAD 400 mg q.d., Day 10, median (min, max)",3.5 h
same,AUC,[1]; 600 mg,22000 ng·h/mL
same,Vd/F,[1]; 600 mg,872 ± 345 L
same,concentration at 10 day,[1]; 600 mg,531 ± 264 ng/mL
same,half-life,[1]; 600 mg,20.4 ± 4.1 h
same,AUC(0-t),"[1]; 600 mg, MAD 600 mg q.d., Day 1",12200 ng·h/mL
same,AUC(0-t),[1]; [7],40300 ng·h/mL
same,Cmax,"[1]; 600 mg, MAD 600 mg q.d., Day 1",910 ± 332 ng/mL
same,Cmax,[1]; [7],1600 ± 497 ng/mL
same,Tmax,"[1]; 600 mg, MAD 600 mg q.d., Day 1, median (min, max)",4 h
same,Tmax,"[1]; 600 mg, MAD 600 mg q.d., Day 10, median (min, max)",2.5 h
same,Tmax,"[1]; MAD, steady-state conditions, across 200-600 mg q.d.",2.5 to 3.5 h
same,steady-state in the plasma achieved on,[1]; once daily administration,8 days
same,"AUC0-inf, Geometric Mean Ratio",[2]; fed state to fasted state,93.76%
same,"AUC0-t, Geometric Mean Ratio",[2]; fed state to fasted state,92.79%
same,"Cmax, Geometric Mean Ratio",[2]; fed state to fasted state,97.08%
same,half-life,[2]; Fasted,24.3 ± 8.7 h
same,half-life,[2]; Fed,26.6 ± 13.3 h
same,Tmax,[2]; Fasted,4 h
same,Tmax,[2]; Fed,6 h
same,safety profile,[3],acceptable safety profile
same,safety profile,[4],acceptable safety profile
